Reference: ChEMBL document CHEMBL1153560, “In vitro activities of doripenem and six comparator drugs against 423 aerobic and anaerobic bacterial isolates from infected diabetic foot wounds” (2008)
Converted amounts (≈) assume the structure as drawn.

Legend:
Assay type in all cases: functional
[1] = tested on: Anaerocolumna aminovalerica; assay: Antibacterial activity against Clostridium aminovalericum isolated from patient with diabetic foot infection after 44 to 48 hrs by agar dilution method
Outline: (§1)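 CLSI M11-A7 agar dilution: serial twofold drug dilutions made on the test day and added to molten agar. Spots of 10^5 CFU were applied by replicator, with drug-free control plates inoculated before and after each set. Incubation was 44 to 48 h at 37°C in an anaerobic chamber. MIC was the lowest concentration giving no growth or a marked change in growth versus controls.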

Anaerococcus vaginalis [2] = assay: Antibacterial activity against Anaerococcus vaginalis isolated from patient with diabetic foot infection assessed as percent resistant isolates after 44 to 48 hrs by agar dilution method
Outline: (§2)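 Agar dilution per CLSI M11-A7. Twofold drug dilutions made on the test day and added to molten agar. Replicator-applied inoculum of 10^5 CFU/spot. Drug-free control plates inoculated before and after each drug set. Incubation at 37°C for 44 to 48 h, anaerobic chamber. MIC taken as the lowest concentration giving no growth or a marked change in growth versus controls.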

[3] = tested on: Peptoniphilus asaccharolyticus; assay: Antibacterial activity against Peptoniphilus asaccharolyticus isolated from patient with diabetic foot infection after 44 to 48 hrs by agar dilution method; outline: as §1
[4] = tested on: Parabacteroides distasonis; assay: Antibacterial activity against Parabacteroides distasonis isolated from patient with diabetic foot infection assessed as percent resistant isolates after 44 to 48 hrs by agar dilution method; outline: as §2
Bacteroides ovatus [5] = assay: Antibacterial activity against Bacteroides ovatus isolated from patient with diabetic foot infection assessed as percent resistant isolates after 44 to 48 hrs by agar dilution method; outline: as §2
Parabacteroides merdae [6] = assay: Antibacterial activity against Parabacteroides merdae isolated from patient with diabetic foot infection after 44 to 48 hrs by agar dilution method; outline: as §1
[7] = tested on: Bacteroides thetaiotaomicron; assay: Antibacterial activity against Bacteroides thetaiotaomicron isolated from patient with diabetic foot infection assessed as percent resistant isolates after 44 to 48 hrs by agar dilution method; outline: as §2
Bacteroides ovatus [8] = assay: Antibacterial activity against Bacteroides ovatus isolated from patient with diabetic foot infection after 44 to 48 hrs by agar dilution method; outline: as §1
Bacteroides caccae [9] = assay: Antibacterial activity against Bacteroides caccae isolated from patient with diabetic foot infection after 44 to 48 hrs by agar dilution method; outline: as §1
Anaerococcus prevotii [10] = assay: Antibacterial activity against Anaerococcus prevotii isolated from patient with diabetic foot infection after 44 to 48 hrs by agar dilution method; outline: as §1
Bacteroides fragilis = assay: Antibacterial activity against Bacteroides fragilis isolated from patient with diabetic foot infection after 44 to 48 hrs by agar dilution method; outline: as §1
Finegoldia magna [11] = assay: Antibacterial activity against Finegoldia magna isolated from patient with diabetic foot infection after 44 to 48 hrs by agar dilution method; outline: as §1
[12] = tested on: Enterocloster clostridioformis; assay: Antibacterial activity against Clostridium clostridioforme isolated from patient with diabetic foot infection after 44 to 48 hrs by agar dilution method; outline: as §1
Cutibacterium acnes [13] = assay: Antibacterial activity against Propionibacterium acnes isolated from patient with diabetic foot infection assessed as percent resistant isolates after 44 to 48 hrs by agar dilution method; outline: as §2
Prevotella bivia [14] = assay: Antibacterial activity against Prevotella bivia isolated from patient with diabetic foot infection after 44 to 48 hrs by agar dilution method; outline: as §1
[Clostridium] innocuum [15] = Antibacterial activity against Clostridium innocuum isolated from patient with diabetic foot infection assessed as percent resistant isolates after 44 to 48 hrs by agar dilution method; outline: as §2
Parvimonas micra = assay: Antibacterial activity against Peptostreptococcus micros isolated from patient with diabetic foot infection assessed as percent resistant isolates after 44 to 48 hrs by agar dilution method; outline: as §2
[16] = tested on: Porphyromonas asaccharolytica; assay: Antibacterial activity against Porphyromonas asaccharolyticus isolated from patient with diabetic foot infection after 44 to 48 hrs by agar dilution method; outline: as §1
[17] = tested on: Clostridium malenominatum; assay: Antibacterial activity against Clostridium malenominatum isolated from patient with diabetic foot infection after 44 to 48 hrs by agar dilution method; outline: as §1
Bacteroides stercoris = assay: Antibacterial activity against Bacteroides stercoris isolated from patient with diabetic foot infection assessed as percent resistant isolates after 44 to 48 hrs by agar dilution method; outline: as §2
Cutibacterium acnes [18] = assay: Antibacterial activity against Propionibacterium acnes isolated from patient with diabetic foot infection after 44 to 48 hrs by agar dilution method; outline: as §1
[19] = tested on: Enterocloster clostridioformis; assay: Antibacterial activity against Clostridium clostridioforme isolated from patient with diabetic foot infection assessed as percent resistant isolates after 44 to 48 hrs by agar dilution method; outline: as §2
Bacteroides caccae [20] = assay: Antibacterial activity against Bacteroides caccae isolated from patient with diabetic foot infection assessed as percent resistant isolates after 44 to 48 hrs by agar dilution method; outline: as §2
Parabacteroides merdae [21] = assay: Antibacterial activity against Parabacteroides merdae isolated from patient with diabetic foot infection assessed as percent resistant isolates after 44 to 48 hrs by agar dilution method; outline: as §2
Bacteroides uniformis = assay: Antibacterial activity against Bacteroides uniformis isolated from patient with diabetic foot infection after 44 to 48 hrs by agar dilution method; outline: as §1
[Clostridium] innocuum [22] = Antibacterial activity against Clostridium innocuum isolated from patient with diabetic foot infection after 44 to 48 hrs by agar dilution method; outline: as §1
Clostridium perfringens = assay: Antibacterial activity against Clostridium perfringens isolated from patient with diabetic foot infection after 44 to 48 hrs by agar dilution method; outline: as §2
[23] = tested on: Peptoniphilus asaccharolyticus; assay: Antibacterial activity against Peptoniphilus asaccharolyticus isolated from patient with diabetic foot infection assessed as percent resistant isolates after 44 to 48 hrs by agar dilution method; outline: as §2
Anaerococcus vaginalis [24] = assay: Antibacterial activity against Anaerococcus vaginalis isolated from patient with diabetic foot infection after 44 to 48 hrs by agar dilution method; outline: as §1
Phocaeicola vulgatus = assay: Antibacterial activity against Bacteroides vulgatus isolated from patient with diabetic foot infection after 44 to 48 hrs by agar dilution method; outline: as §1
Anaerococcus tetradius [25] = assay: Antibacterial activity against Anaerococcus tetradius isolated from patient with diabetic foot infection after 44 to 48 hrs by agar dilution method; outline: as §1
Anaerococcus prevotii [26] = assay: Antibacterial activity against Anaerococcus prevotii isolated from patient with diabetic foot infection assessed as percent resistant isolates after 44 to 48 hrs by agar dilution method; outline: as §2
Finegoldia magna [27] = assay: Antibacterial activity against Finegoldia magna isolated from patient with diabetic foot infection assessed as percent resistant isolates after 44 to 48 hrs by agar dilution method; outline: as §2
Prevotella bivia [28] = assay: Antibacterial activity against Prevotella bivia isolated from patient with diabetic foot infection assessed as percent resistant isolates after 44 to 48 hrs by agar dilution method; outline: as §2
[29] = tested on: Clostridium malenominatum; assay: Antibacterial activity against Clostridium malenominatum isolated from patient with diabetic foot infection assessed as percent resistant isolates after 44 to 48 hrs by agar dilution method; outline: as §2
Porphyromonas somerae = assay: Antibacterial activity against Porphyromonas somerae isolated from patient with diabetic foot infection assessed as percent resistant isolates after 44 to 48 hrs by agar dilution method; outline: as §2
Anaerococcus tetradius [30] = assay: Antibacterial activity against Anaerococcus tetradius isolated from patient with diabetic foot infection assessed as percent resistant isolates after 44 to 48 hrs by agar dilution method; outline: as §2

Compound: C[C@@H](O)[C@H]1C(=O)N2C(C(=O)O)=C(S[C@@H]3CN[C@H](C(=O)Nc4cccc(C(=O)O)c4)C3)[C@H](C)[C@H]12 [ERTAPENEM]
- MIC50 [1]: 0.25 µg/mL (≈ 0.526 µM)
- MIC90 [1]: 2 µg/mL (≈ 4.21 µM)
- Activity (Anaerococcus vaginalis [2]): 0%
- MIC50 [3]: ≤ 0.015 µg/mL
- MIC90 [3]: 0.25 µg/mL (≈ 0.526 µM)
- Activity [4]: 0%
- Activity (Bacteroides ovatus [5]): 0%
- MIC50 (Parabacteroides merdae [6]): 1 µg/mL (≈ 2.1 µM)
- MIC90 (Parabacteroides merdae [6]): 2 µg/mL (≈ 4.21 µM)
- Activity [7]: 0%
- MIC50 (Bacteroides ovatus [8]): 1 µg/mL (≈ 2.1 µM)
- MIC90 (Bacteroides ovatus [8]): 2 µg/mL (≈ 4.21 µM)
- MIC50 (Bacteroides caccae [9]): 1 µg/mL (≈ 2.1 µM)
- MIC90 (Bacteroides caccae [9]): 2 µg/mL (≈ 4.21 µM)
- MIC50 (Anaerococcus prevotii [10]): 0.125 µg/mL (≈ 0.263 µM)
- MIC90 (Anaerococcus prevotii [10]): 0.25 µg/mL (≈ 0.526 µM)
- MIC50 (Bacteroides fragilis): 0.25 µg/mL (≈ 0.526 µM)
- MIC90 (Bacteroides fragilis): 1 µg/mL (≈ 2.1 µM)
- MIC50 (Finegoldia magna [11]): 0.06 µg/mL (≈ 0.126 µM)
- MIC90 (Finegoldia magna [11]): 0.125 µg/mL (≈ 0.263 µM)
- MIC50 [12]: 0.25 µg/mL (≈ 0.526 µM)
- MIC90 [12]: 2 µg/mL (≈ 4.21 µM)
- Activity (Cutibacterium acnes [13]): 0%
- MIC50 (Prevotella bivia [14]): 0.25 µg/mL (≈ 0.526 µM)
- MIC90 (Prevotella bivia [14]): 0.5 µg/mL (≈ 1.05 µM)
- Activity ([Clostridium] innocuum [15]): 0%
- Activity (Parvimonas micra): 0%
- MIC50 [16]: ≤ 0.015 µg/mL
- MIC90 [16]: 0.06 µg/mL (≈ 0.126 µM)
- MIC50 [17]: 0.25 µg/mL (≈ 0.526 µM)
- MIC90 [17]: 2 µg/mL (≈ 4.21 µM)
- Activity (Bacteroides stercoris): 0%
- MIC50 (Cutibacterium acnes [18]): 0.125 µg/mL (≈ 0.263 µM)
- MIC90 (Cutibacterium acnes [18]): 0.25 µg/mL (≈ 0.526 µM)
- Activity [19]: 0%
- Activity (Bacteroides caccae [20]): 0%
- Activity (Parabacteroides merdae [21]): 0%
- MIC50 (Bacteroides uniformis): 1 µg/mL (≈ 2.1 µM)
- MIC90 (Bacteroides uniformis): 2 µg/mL (≈ 4.21 µM)
- MIC50 ([Clostridium] innocuum [22]): 0.25 µg/mL (≈ 0.526 µM)
- MIC90 ([Clostridium] innocuum [22]): 2 µg/mL (≈ 4.21 µM)
- MIC50 (Clostridium perfringens): 0.06 µg/mL (≈ 0.126 µM)
- MIC90 (Clostridium perfringens): 0.125 µg/mL (≈ 0.263 µM)
- Activity [23]: 0%
- MIC50 (Anaerococcus vaginalis [24]): 0.125 µg/mL (≈ 0.263 µM)
- MIC90 (Anaerococcus vaginalis [24]): 0.25 µg/mL (≈ 0.526 µM)
- MIC50 (Phocaeicola vulgatus): 1 µg/mL (≈ 2.1 µM)
- MIC90 (Phocaeicola vulgatus): 2 µg/mL (≈ 4.21 µM)
- MIC50 (Anaerococcus tetradius [25]): 0.125 µg/mL (≈ 0.263 µM)
- MIC90 (Anaerococcus tetradius [25]): 0.25 µg/mL (≈ 0.526 µM)
- Activity (Anaerococcus prevotii [26]): 0%
- Activity (Finegoldia magna [27]): 0%
- Activity (Prevotella bivia [28]): 0%
- Activity [29]: 0%
- Activity (Porphyromonas somerae): 0%
- Activity (Anaerococcus tetradius [30]): 0%

Compound: C[C@@H](O)[C@H]1C(=O)N2C(C(=O)O)=C(SCCNC=N)C[C@H]12 [IMIPENEM ANHYDROUS]
- MIC50 [1]: 0.25 µg/mL (≈ 0.835 µM)
- MIC90 [1]: 2 µg/mL (≈ 6.68 µM)
- Activity (Anaerococcus vaginalis [2]): 0%
- MIC50 [3]: ≤ 0.015 µg/mL
- MIC90 [3]: 0.03 µg/mL (≈ 0.1 µM)
- Activity [4]: 0%
- Activity (Bacteroides ovatus [5]): 0%
- MIC50 (Parabacteroides merdae [6]): 0.5 µg/mL (≈ 1.67 µM)
- MIC90 (Parabacteroides merdae [6]): 1 µg/mL (≈ 3.34 µM)
- Activity [7]: 0%
- MIC50 (Bacteroides ovatus [8]): 0.5 µg/mL (≈ 1.67 µM)
- MIC90 (Bacteroides ovatus [8]): 1 µg/mL (≈ 3.34 µM)
- MIC50 (Bacteroides caccae [9]): 0.5 µg/mL (≈ 1.67 µM)
- MIC90 (Bacteroides caccae [9]): 1 µg/mL (≈ 3.34 µM)
- MIC50 (Anaerococcus prevotii [10]): ≤ 0.015 µg/mL
- MIC90 (Anaerococcus prevotii [10]): 0.03 µg/mL (≈ 0.1 µM)
- MIC50 (Bacteroides fragilis): 0.125 µg/mL (≈ 0.418 µM)
- MIC90 (Bacteroides fragilis): 0.125 µg/mL (≈ 0.418 µM)
- MIC50 (Finegoldia magna [11]): 0.03 µg/mL (≈ 0.1 µM)
- MIC90 (Finegoldia magna [11]): 0.06 µg/mL (≈ 0.2 µM)
- MIC50 [12]: 0.25 µg/mL (≈ 0.835 µM)
- MIC90 [12]: 2 µg/mL (≈ 6.68 µM)
- Activity (Cutibacterium acnes [13]): 0%
- MIC50 (Prevotella bivia [14]): 0.03 µg/mL (≈ 0.1 µM)
- MIC90 (Prevotella bivia [14]): 0.03 µg/mL (≈ 0.1 µM)
- Activity ([Clostridium] innocuum [15]): 0%
- Activity (Parvimonas micra): 0%
- MIC50 [16]: < 0.015 µg/mL
- MIC90 [16]: ≤ 0.015 µg/mL
- MIC50 [17]: 0.25 µg/mL (≈ 0.835 µM)
- MIC90 [17]: 2 µg/mL (≈ 6.68 µM)
- Activity (Bacteroides stercoris): 0%
- MIC50 (Cutibacterium acnes [18]): ≤ 0.015 µg/mL
- MIC90 (Cutibacterium acnes [18]): ≤ 0.015 µg/mL
- Activity [19]: 0%
- Activity (Bacteroides caccae [20]): 0%
- Activity (Parabacteroides merdae [21]): 0%
- MIC50 (Bacteroides uniformis): 0.5 µg/mL (≈ 1.67 µM)
- MIC90 (Bacteroides uniformis): 1 µg/mL (≈ 3.34 µM)
- MIC50 ([Clostridium] innocuum [22]): 0.25 µg/mL (≈ 0.835 µM)
- MIC90 ([Clostridium] innocuum [22]): 2 µg/mL (≈ 6.68 µM)
- MIC50 (Clostridium perfringens): 0.06 µg/mL (≈ 0.2 µM)
- MIC90 (Clostridium perfringens): 0.125 µg/mL (≈ 0.418 µM)
- Activity [23]: 0%
- MIC50 (Anaerococcus vaginalis [24]): ≤ 0.015 µg/mL
- MIC90 (Anaerococcus vaginalis [24]): 0.03 µg/mL (≈ 0.1 µM)
- MIC50 (Phocaeicola vulgatus): 0.5 µg/mL (≈ 1.67 µM)
- MIC90 (Phocaeicola vulgatus): 1 µg/mL (≈ 3.34 µM)
- MIC50 (Anaerococcus tetradius [25]): ≤ 0.015 µg/mL
- MIC90 (Anaerococcus tetradius [25]): 0.03 µg/mL (≈ 0.1 µM)
- Activity (Anaerococcus prevotii [26]): 0%
- Activity (Finegoldia magna [27]): 0%
- Activity (Prevotella bivia [28]): 0%
- Activity [29]: 0%
- Activity (Porphyromonas somerae): 0%
- Activity (Anaerococcus tetradius [30]): 0%
